Active and inactive are the calls of the source. No cut-off for these calls is given here.
What was measured:
RAW264.7 [1] = test: Inhibition of LPS-induced nitric oxide production in mouse RAW264.7 cells; assay type: functional, cell-based
Outline: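 RAW264.7 macrophages were plated at 1 × 10⁵ cells/well and cultured overnight. Cells were exposed to 10 ng/mL LPS with graded compound concentrations for 20 h at 37 °C, 5% CO₂, in phenol red-free RPMI1640 containing 1% heat-inactivated FBS. Supernatant nitrite was read fluorometrically with DAN followed by NaOH (ex 355/em 460 nm). IC50 is the concentration halving NO versus control; mean ± SD of two or three experiments.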

RAW264.7 [2] = test: Inhibition of LPS-induced TNFalpha production in mouse RAW264.7 cells by ELISA; assay type: functional, cell-based
Outline: (§1)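 RAW264.7 cells (grown in RPMI1640 with 10% heat-inactivated FBS) were seeded at 1 × 10⁵ cells/well and left overnight. They were then stimulated with 10 ng/mL LPS (E. coli O111:B4) plus a range of compound concentrations for 20 h at 37 °C in phenol red-free RPMI1640 with 1% FBS. TNF-α and IL-6 in the supernatant were measured by ELISA.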

RAW264.7 [3] = test: Inhibition of LPS-induced IL6 production in mouse RAW264.7 cells by ELISA; assay type: functional, cell-based; outline: as §1
Mus musculus [4] = test: Survival of LPS-challenged BALB/c mouse endotoxin shock model at 3 mg/kg, iv; assay type: functional, organism-based; parameters: dose 3 mg/kg
Outline: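 Female BALB/c mice (6-week-old, acclimated at least 1 week) were given compound iv in 10% glucuronylglucosyl-β-cyclodextrin 1 h before a lethal LPS challenge (7 mg/kg ip). Survival was recorded for 7 days, with 10 mice per group. Survival was analysed by Tarone's test with a closed step-down method versus vehicle.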

Mus musculus [5] = test: Suppression of serum IL1-beta level in LPS-challenged BALB/c mouse endotoxin shock model at 0.1 to 3 mg/kg, iv; assay type: functional, organism-based
Outline: (§2)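 Female BALB/c mice (6-week-old) received compound iv at 0.1–3 mg/kg in 10% glucuronylglucosyl-β-cyclodextrin, 1 h before LPS 7 mg/kg ip. Serum was collected at 1 h for TNF-α, 2 h for IL-6 and 6 h for IL-1β, then assayed by ELISA. n = 8 mice; means ± SE; one-tailed Williams or Shirley-Williams test versus vehicle.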

Mus musculus [6] = test: Suppression of serum IL6 level in LPS-challenged BALB/c mouse endotoxin shock model at 0.1 to 3 mg/kg, iv; assay type: functional, organism-based; outline: as §2
Mus musculus [7] = test: Survival of LPS-challenged intravenously dosed BALB/c mouse endotoxin shock model; assay type: functional; settings: iv
Outline: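 Female BALB/c mice (6-week-old, 15-21 g), acclimated at least one week. Compound dissolved in 10% (w/v) glucuronylglucosyl-β-cyclodextrin sodium salt, given iv at 0.3-3 mg/kg 1 h before lethal LPS (E. coli O111:B4, 7 mg/kg ip, in saline). Survival recorded for 7 days; 10 mice per group; Tarone's test with simple closed step-down method vs vehicle; ED50 as minimum effective dose.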

Mus musculus [8] = test: Suppression of serum nitric oxide level in LPS-challenged BALB/c mouse endotoxin shock model at 0.1 to 3 mg/kg, iv; assay type: functional, organism-based
Outline: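 Female BALB/c mice were dosed iv at 0.1–3 mg/kg (10% glucuronylglucosyl-β-cyclodextrin vehicle) 1 h before LPS 7 mg/kg ip. Serum was taken at 6 h. Nitrate was reduced to nitrite with Aspergillus nitrate reductase and β-NADPH for 20 min, then read with DAN/HCl and NaOH fluorescence (ex 355/em 460 nm) against a sodium nitrite standard curve. n = 8 mice; means ± SE.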

Mus musculus [9] = test: Suppression of serum TNF-alpha level in LPS-challenged BALB/c mouse endotoxin shock model at 0.1 to 3 mg/kg, iv; assay type: functional, organism-based; outline: as §2

IC50 (RAW264.7 [1]) [nM] | Compound | also measured
240 | CCOC(=O)C1=CCCCCC1S(=O)(=O)Nc1ccc(F)cc1Cl (stereo unspecified) | –
140 | CCCCOC(=O)C1=CCCCC1S(=O)(=O)Nc1ccc(F)cc1F (stereo unspecified) | –
75 | CCOC(=O)C1=CCCCC1S(=O)(=O)Nc1ccccc1F (stereo unspecified) | –
230 | CCOC(=O)C1=CCCCC1S(=O)(=O)N(C)c1ccc(Cl)cc1F (stereo unspecified) | –
150 | CCOC(=O)C1=CCCCC1S(=O)(=O)Nc1cccc(F)c1 (stereo unspecified) | –
260 | CCOC(=O)C1=CCCCC1S(=O)(=O)Nc1ccccc1 (stereo unspecified) | –
640 | CCOC(=O)C1=CCCC[C@@H]1S(=O)(=O)Nc1ccc(F)cc1Cl | IC50 (RAW264.7 [2]): 740 nM; IC50 (RAW264.7 [3]): 480 nM
20 | CCOC(=O)C1=CCCCC1S(=O)(=O)Nc1ccc(Cl)cc1Cl (stereo unspecified) | –
2600 | C/C=C(\C(=O)OCC)C(CCC)S(=O)(=O)Nc1ccc(F)cc1Cl (stereo unspecified) | –
110 | CC(C)OC(=O)C1=CCCCC1S(=O)(=O)Nc1ccc(F)cc1F (stereo unspecified) | –
1700 | CCOC(=O)C1=C(S(=O)(=O)Nc2ccc(Cl)cc2F)CCCC1 | –
49 | CC(C)COC(=O)C1=CCCCC1S(=O)(=O)Nc1ccc(F)cc1F (stereo unspecified) | –
1100 | CCOC(=O)C1=CCCCC1S(=O)(=O)Nc1ccccc1C(=O)OC (stereo unspecified) | –
29 | CCCOC(=O)C1=CCCCC1S(=O)(=O)Nc1ccc(F)cc1F (stereo unspecified) | –
160 | CCOC(=O)C1=CCCCC1S(=O)(=O)Nc1c(F)cccc1F (stereo unspecified) | –
400 | CCOC(=O)C1=CCCCC1S(=O)(=O)Nc1ccc(Cl)cc1 (stereo unspecified) | –
66 | CCOC(=O)C1=CCCCC1S(=O)(=O)Nc1cccc(Cl)c1 (stereo unspecified) | –
330 | O=C(OCCO)C1=CCCCC1S(=O)(=O)Nc1ccc(F)cc1F (stereo unspecified) | –

IC50 (RAW264.7 [1]) [nM] | Compound | also measured
> 8200 | CCOC(=O)C1=C(S(=O)(=O)Nc2ccccc2)CCCC1 | –
12 | CCOC(=O)C1=CCCCC1S(=O)(=O)Nc1ccccc1Cl (stereo unspecified) | –
1600 | CCOC(=O)C1=CCCCC1S(=O)(=O)Nc1ccc(C#N)cc1Cl (stereo unspecified) | –
4100 | O=C1C2=C(CCCC2)S(=O)(=O)N1c1ccc(F)cc1 | –
160 | CCOC(=O)C1=CCCCC1S(=O)(=O)Nc1ccc(Cl)cc1F (stereo unspecified) | IC50 (RAW264.7 [2]): 230 nM; IC50 (RAW264.7 [3]): 170 nM
130 | CCOC(=O)C1=CCCCC1S(=O)(=O)Nc1ccccc1CC (stereo unspecified) | –
110 | CCOC(=O)C1=CCCC1S(=O)(=O)Nc1ccc(F)cc1Cl (stereo unspecified) | –
16 | CCOC(=O)C1=CCCCC1S(=O)(=O)Nc1ccc(F)cc1F (stereo unspecified) | –
> 10000 | CCOC(=O)C1=CCCCC1S(=O)(=O)Nc1nncs1 (stereo unspecified) | –
57 | COC(=O)C1=CCCCC1S(=O)(=O)Nc1ccc(F)cc1F (stereo unspecified) | –
> 10000 | CCOC(=O)c1ccccc1S(=O)(=O)Nc1ccc(F)cc1Cl | –
1400 | CCOC(=O)C1=C(S(=O)(=O)Nc2ccc(F)cc2)CCCC1 | –
> 10000 | CCOC(=O)C1=CCCCC1S(=O)(=O)Nc1nccs1 (stereo unspecified) | –
3.2 | CCOC(=O)C1=CCCCC1S(=O)(=O)Nc1ccc(F)cc1Cl (stereo unspecified) | IC50 (RAW264.7 [2]): 3.4 nM; IC50 (RAW264.7 [3]): 2.5 nM
30 | CCOC(=O)C1=CCCCC1S(=O)(=O)Nc1cc(F)c(F)cc1F (stereo unspecified) | –
110 | CCOC(=O)C1=CCCCC1S(=O)(=O)Nc1ccc(F)cc1 (stereo unspecified) | –
41 | CCOC(=O)C1=CCCCC1S(=O)(=O)Nc1ccc(C)cc1Cl (stereo unspecified) | –
140 | CCOC(=O)C1=CCCCC1S(=O)(=O)Nc1cccc(F)c1F (stereo unspecified) | –

Compound | IC50 (RAW264.7 [1]) [nM] | also measured
CCOC(=O)C1=CCCC[C@H]1S(=O)(=O)Nc1ccc(F)cc1Cl [RESATORVID] | 1.8 | Activity (Mus musculus [4]): Active; Activity (Mus musculus [5]): Active; IC50 (RAW264.7 [2]): 1.9 nM; Activity (Mus musculus [6]): Active; IC50 (RAW264.7 [3]): 1.3 nM; ED50 (Mus musculus [7]): 0.3 mg/kg; Activity (Mus musculus [8]): Active; Activity (Mus musculus [9]): Active

Reference: ChEMBL document CHEMBL1140297, “Discovery of novel and potent small-molecule inhibitors of NO and cytokine production as antisepsis agents: synthesis and biological activity of alkyl 6-(N-substituted sulfamoyl)cyclohex-1-ene-1-carboxylate” (J Med Chem, 2005)
